Our source for the GI50 values is ChEMBL document CHEMBL3616466, “Pyrazolo[3,4-h]quinolines promising photosensitizing agents in the treatment of cancer” (Eur J Med Chem, 2015).

What all share (type): functional
Test [1] deals with LoVo. Nature of the test: Cytotoxicity against human LoVo cells assessed as growth inhibition after 72 hrs by MTT assay. Summed up:
(§1)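 Cells (5 × 10³ per well) pre-incubated 24 h at 37 °C, 5% CO₂, then exposed in the dark to serial concentrations diluted from DMSO stock into complete medium for 72 h at 37 °C. Viability read by MTT; GI50 derived. LoVo in Ham's F-12, MCF-7 and A-549 in DMEM, all with 10% FBS and penicillin/streptomycin.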
In general terms: Tetrazolium assays rely on reduction of a dye to a coloured formazan, in cell work by metabolically active cells.

Test [2] deals with MCF7. Nature of the test: Photocytotoxicity against human MCF7 cells assessed as growth inhibition at 3.75 J/cm'2 irradiation for 30 mins followed by drug treated for 72 hrs by MTT assay. As to conditions: MCF7, light or radiation study. In outline: (§2)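 Cells seeded at 5 × 10³ per well and pre-incubated 24 h. Drug dilutions in HBSS (pH 7.2, from DMSO stock) added for 30 min at 37 °C, then UV-A irradiation at the stated dose. Drug solution then replaced with culture medium and plates incubated 72 h. Viability by MTT; GI50 from concentration series.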

The test system of test [3] is MCF7. Nature of the test: Photocytotoxicity against human MCF7 cells assessed as growth inhibition at 2.5 J/cm'2 irradiation for 30 mins followed by drug treated for 72 hrs by MTT assay. As to conditions: MCF7, light or radiation study. Summed up:
as §2

Test [4] relates to LoVo. Nature of the test: Photocytotoxicity against human LoVo cells assessed as growth inhibition at 2.5 J/cm'2 irradiation for 30 mins followed by drug treated for 72 hrs by MTT assay. As to conditions: light or radiation study. In outline: as §2
Test [5] deals with Jurkat. Description: Cytotoxicity against human Jurkat cells assessed as growth inhibition after 72 hrs by MTT assay.
In test [6] the test system is A549. Nature of the test: Cytotoxicity against human A549 cells assessed as growth inhibition after 72 hrs by MTT assay. As to conditions: A549, 72 h. In outline: as §1
Test [7] relates to HL-60. Description: Cytotoxicity against human HL60 cells assessed as growth inhibition after 72 hrs by MTT assay. As to conditions: HL-60, 72 h.
The test system of test [8] is A549. Description: Photocytotoxicity against human A549 cells assessed as growth inhibition at 3.75 J/cm'2 irradiation for 30 mins followed by drug treated for 72 hrs by MTT assay. As to conditions: A549, light or radiation study. In outline:
as §2

In test [9] the test system is LoVo. Nature of the test: Photocytotoxicity against human LoVo cells assessed as growth inhibition at 3.75 J/cm'2 irradiation for 30 mins followed by drug treated for 72 hrs by MTT assay. As to conditions: light or radiation study. Summed up:
as §2

Test [10] deals with A549. Description: Photocytotoxicity against human A549 cells assessed as growth inhibition at 2.5 J/cm'2 irradiation for 30 mins followed by drug treated for 72 hrs by MTT assay. As to conditions: A549, light or radiation study. In outline:
as §2

Test [11] relates to HL-60. Nature of the test: Photocytotoxicity against human HL60 cells assessed as growth inhibition at 1.25 J/cm'2 irradiation for 30 mins followed by drug treated for 72 hrs by MTT assay. As to conditions: HL-60, light or radiation study. In outline: as §2
For test [12], the system named is MCF7. Nature of the test: Cytotoxicity against human MCF7 cells assessed as growth inhibition after 72 hrs by MTT assay. As to conditions: MCF7, 72 h. In outline: as §1
The subject of test [13] is Jurkat. Description: Photocytotoxicity against human Jurkat cells assessed as growth inhibition at 2.5 J/cm'2 irradiation for 30 mins followed by drug treated for 72 hrs by MTT assay. As to conditions: light or radiation study. In outline:
as §2

Test [14] deals with HL-60. Nature of the test: Photocytotoxicity against human HL60 cells assessed as growth inhibition at 2.5 J/cm'2 irradiation for 30 mins followed by drug treated for 72 hrs by MTT assay. As to conditions: HL-60, light or radiation study. In outline: as §2
The subject of test [15] is Jurkat. Nature of the test: Photocytotoxicity against human Jurkat cells assessed as growth inhibition at 1.25 J/cm'2 irradiation for 30 mins followed by drug treated for 72 hrs by MTT assay. As to conditions: light or radiation study. In outline:
as §2

In general, GI50 refers to the concentration at which growth is held to half of that of the control. As to `O=c1[nH]c2c(cc1S(=O)(=O)c1ccccc1)CCc1c-2cnn1-c1cccc(Cl)c1`, the GI50 was over 20 µM in the test with LoVo [1]; over 20 µM with MCF7 [2]; over 20 µM with MCF7 [3]; over 20 µM in the test on LoVo [4]; 4.55 µM with Jurkat [5]; 6.41 µM with A549 [6]. The GI50 in the test with HL-60 [7] was over 20 µM; in the test with A549 [8], 9.53 µM; in the test on LoVo [9], over 20 µM; in the test on A549 [10], 14.1 µM; with HL-60 [11], over 20 µM; in the test on MCF7 [12], over 20 µM. Further, the GI50 with Jurkat [13], in the test with HL-60 [14] and in the test with Jurkat [15] was over 20 µM each time.

`O=c1[nH]c2c(cc1S(=O)(=O)c1ccccc1)CCc1c-2cnn1-c1ccccc1`: the concentration for 50% growth inhibition (GI50) in the test with LoVo [1] is over 20 µM; in the test with MCF7 [2], over 20 µM; in the test with MCF7 [3], over 20 µM; in the test with LoVo [4] it was over 20 µM; in the test on Jurkat [5], 20 µM; in the test on A549 [6], 10.8 µM. Also, the GI50 with HL-60 [7] was over 20 µM; in the test on A549 [8], 14.1 µM; with LoVo [9], over 20 µM; with A549 [10], over 20 µM; in the test with HL-60 [11], over 20 µM; in the test with MCF7 [12], 11.5 µM. In addition, the GI50 in the test with Jurkat [13], in the test on HL-60 [14] and with Jurkat [15] was over 20 µM each time.

With `O=c1c(S(=O)(=O)c2ccccc2)cc2c(n1Cc1ccccc1)-c1cnn(-c3ccc(Cl)cc3)c1CC2`, the GI50 in the test on LoVo [1] was over 20 µM; in the test on MCF7 [2], 9.89 µM; with MCF7 [3] it was over 20 µM; in the test on LoVo [4], 11.1 µM; in the test with Jurkat [5], 13.6 µM; in the test on A549 [6], over 20 µM. Further, the 50% growth inhibitory concentration (GI50) with HL-60 [7] is 11.6 µM; with A549 [8], 6.64 µM; in the test on LoVo [9], 3.72 µM; in the test on A549 [10], over 20 µM; with HL-60 [11], over 20 µM; with MCF7 [12], over 20 µM. Moreover, the GI50 in the test on Jurkat [13] was 4.97 µM; with HL-60 [14] it was 7.17 µM; with Jurkat [15] it was over 20 µM.

As to `COc1ccc(-n2ncc3c4nc(OC)c(S(=O)(=O)c5ccccc5)cc4ccc32)cc1`, the GI50 in the test with LoVo [1] was over 20 µM; in the test on MCF7 [2] it was 0.59 µM; with MCF7 [3], 1.23 µM; in the test with LoVo [4], 0.42 µM; in the test on Jurkat [5], over 20 µM; with A549 [6], over 20 µM. Also, the GI50 in the test with HL-60 [7] was over 20 µM; in the test with A549 [8] it was 0.09 µM; in the test with LoVo [9], 0.16 µM; in the test on A549 [10], 0.35 µM; in the test with HL-60 [11], 0.99 µM; in the test on MCF7 [12], 16.2 µM. The GI50 turned out to be 0.54 µM in the test on Jurkat [13], 0.76 µM with HL-60 [14] and 1.5 µM in the test with Jurkat [15].

On to `CCOC(=O)c1cc2c([nH]c1=O)-c1cnn(-c3ccc(Cl)cc3)c1CC2`, for which the GI50 is over 20 µM in the test with LoVo [1]; 9.85 µM in the test on MCF7 [2]; 7.32 µM in the test with MCF7 [3]; over 20 µM with LoVo [4]; over 20 µM in the test on Jurkat [5]; 5 µM with A549 [6]. Moreover, the GI50 with HL-60 [7] was over 20 µM; with A549 [8] it was over 20 µM; with LoVo [9], over 20 µM; in the test on A549 [10] it was over 20 µM; in the test with HL-60 [11], over 20 µM; in the test on MCF7 [12], 6.38 µM. Besides, the concentration for 50% growth inhibition (GI50) in the test on Jurkat [13], with HL-60 [14] and in the test on Jurkat [15] was over 20 µM in each case.

With `COc1nc2c(cc1S(=O)(=O)c1ccccc1)CCc1c-2cnn1-c1ccccc1`, the GI50 in the test with LoVo [1] is over 20 µM; in the test on MCF7 [2], 1.84 µM; in the test on MCF7 [3], 2.47 µM; in the test with LoVo [4], 3.14 µM; with Jurkat [5] it was 12.1 µM; with A549 [6] it was over 20 µM. Besides, the GI50 is over 20 µM with HL-60 [7]; 2.89 µM in the test on A549 [8]; 1.1 µM with LoVo [9]; 7.56 µM with A549 [10]; 2.83 µM with HL-60 [11]; over 20 µM with MCF7 [12]. Also, the GI50 in the test on Jurkat [13] was found to be 0.71 µM; in the test with HL-60 [14], 0.79 µM; in the test on Jurkat [15], 3.65 µM.

On to `COc1nc2c(ccc3c2cnn3-c2ccc(Cl)cc2)cc1S(=O)(=O)c1ccccc1`, for which the GI50 is over 20 µM in the test with LoVo [1]; 3.23 µM in the test on MCF7 [2]; 5.36 µM in the test with MCF7 [3]; 1.43 µM in the test on LoVo [4]; over 20 µM in the test on Jurkat [5]; 4.6 µM in the test on A549 [6]. The GI50 in the test with HL-60 [7] was over 20 µM; in the test on A549 [8] it was 0.75 µM; in the test with LoVo [9] it was 0.71 µM; in the test on A549 [10], 3.09 µM; in the test with HL-60 [11], 2.16 µM; in the test with MCF7 [12] it was 7.51 µM. In addition, the figures for the GI50 in the test on Jurkat [13], in the test with HL-60 [14] and with Jurkat [15] were 0.96 µM, 1.2 µM and 4.23 µM, respectively.

Take `COc1ccc(-n2ncc3c4[nH]c(=O)c(S(=O)(=O)c5ccccc5)cc4ccc32)cc1`: the GI50 was over 20 µM with LoVo [1]; over 20 µM in the test on MCF7 [2]; over 20 µM with MCF7 [3]; over 20 µM in the test on LoVo [4]; over 20 µM in the test on Jurkat [5]; 6.56 µM in the test on A549 [6]. Besides, the GI50 in the test on HL-60 [7] is over 20 µM; in the test with A549 [8], 4.26 µM; in the test with LoVo [9], over 20 µM; in the test with A549 [10] it was 5.39 µM; in the test on HL-60 [11] it was over 20 µM; in the test on MCF7 [12], 8.36 µM. The GI50 in the test with Jurkat [13], in the test with HL-60 [14] and in the test on Jurkat [15] was over 20 µM each time.

Regarding `Cn1c2c(cc(S(=O)(=O)c3ccccc3)c1=O)CCc1c-2cnn1-c1cccc(Cl)c1`, the GI50 with LoVo [1] was over 20 µM; with MCF7 [2], 9.01 µM; in the test with MCF7 [3], 12.7 µM; in the test with LoVo [4] it was 13.1 µM; with Jurkat [5] it was 11.3 µM; in the test on A549 [6], over 20 µM. Further, the GI50 in the test with HL-60 [7] is over 20 µM; in the test with A549 [8] it was 8.4 µM; in the test on LoVo [9] it was 7.54 µM; in the test with A549 [10], over 20 µM; with HL-60 [11], over 20 µM; in the test on MCF7 [12], over 20 µM. In addition, the concentration for 50% growth inhibition (GI50) in the test on Jurkat [13] is 2.81 µM; with HL-60 [14] it was 2.44 µM; in the test with Jurkat [15] it was over 20 µM.

Take `COc1nc2c(cc1S(=O)(=O)c1ccccc1)CCc1c-2cnn1Cc1ccccc1`: the concentration for 50% growth inhibition (GI50) in the test on LoVo [1] is over 20 µM; in the test on MCF7 [2], 3.05 µM; with MCF7 [3], 4 µM; with LoVo [4], 5.32 µM; in the test on Jurkat [5], 8.43 µM; in the test with A549 [6] it was over 20 µM. The 50% growth inhibitory concentration (GI50) in the test on HL-60 [7] is 6.1 µM; with A549 [8], 5.74 µM; with LoVo [9] it was 1.41 µM; in the test with A549 [10] it was 10.4 µM; in the test with HL-60 [11] it was 3.83 µM; in the test on MCF7 [12], over 20 µM. Besides, the GI50 in the test on Jurkat [13] was 1.4 µM; in the test with HL-60 [14] it was 1.3 µM; with Jurkat [15] it was 2.48 µM.
